Results reported in ChEMBL document CHEMBL4177676, “Discovery of new antimalarial agents: Second-generation dual inhibitors against FP-2 and PfDHFR via fragments assembely” (Bioorg Med Chem, 2017).
Counter-ions that a name gives are not always drawn. The source made the active and inactive calls. No cut-off for these calls is given here.

How the values were obtained:
Falcipain 2 [1] = target: T1, Falcipain 2 (Plasmodium falciparum, UniProt Q9N6S8); experiment: Inhibition of Plasmodium falciparum FP2 using Z-Leu-Arg-AMC as substrate preincubated for 30 min followed by substrate addition measured after 30 mins by spectrofluorimetric method
T1 sequence (Q9N6S8 whole entry): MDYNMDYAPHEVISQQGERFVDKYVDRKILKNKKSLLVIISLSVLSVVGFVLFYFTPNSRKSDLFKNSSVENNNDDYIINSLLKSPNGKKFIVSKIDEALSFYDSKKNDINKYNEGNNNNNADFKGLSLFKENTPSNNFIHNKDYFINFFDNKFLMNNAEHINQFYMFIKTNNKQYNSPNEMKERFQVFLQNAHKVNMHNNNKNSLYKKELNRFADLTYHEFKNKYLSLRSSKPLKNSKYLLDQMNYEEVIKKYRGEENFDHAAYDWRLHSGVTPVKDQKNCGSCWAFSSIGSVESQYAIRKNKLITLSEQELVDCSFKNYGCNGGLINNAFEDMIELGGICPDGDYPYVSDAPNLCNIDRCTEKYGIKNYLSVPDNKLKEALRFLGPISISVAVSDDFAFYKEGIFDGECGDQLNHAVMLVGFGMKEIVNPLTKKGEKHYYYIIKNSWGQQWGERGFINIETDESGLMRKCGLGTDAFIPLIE
In short: (§1)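 FP-2 (30 nM) was preincubated 30 min at room temperature with compound in 100 mM sodium acetate, 10 mM DTT, pH 5.5, with DMSO at most 1%. The fluorescence increase was then monitored for 30 min at room temperature. Percent inhibition was screened at 10 µM. IC50 values were fitted from percent inhibition versus concentration, using three independent experiments.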

Plasmodium berghei = experiment: In vivo antimalarial activity against Plasmodium berghei ANKA infected in BALB/c mouse assessed as reduction in parasitemia at 20 mg/kg, po administered daily for 4 days by Giemsa staining-based method; assay type: functional, organism-based
In short: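 BALB/c mice were infected with P. berghei ANKA. Starting 24 h later, they received 20 mg/kg test compound or control orally once daily for 4 days. Parasitemia was counted on Giemsa-stained blood smears every day over 10 days.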

Plasmodium falciparum [2] = experiment: Antimalarial activity against mid-ring stage of chloroquine-resistant Plasmodium falciparum Dd2 infected in human O-positive erythrocytes after 72 hrs by SYBR Green I dye-based fluorescence assay; assay type: functional, organism-based; conditions: Dd2, 72 h
In short: (§2)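 Sorbitol-synchronised (>80% ring) […] cultures were used at the mid-ring stage (6-10 h post-invasion), at 1% parasitemia and 2% hematocrit, with serial compound dilutions (Dd2 top concentration 10 µM). Incubation was 72 h at 37 °C under 5% CO₂/5% O₂/90% N₂. Cells were then lysed with saponin/Triton X-100 buffer containing 5X SYBR Green I, kept 2 h in the dark, and read at ex 485/em 535 nm.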

[3] = target: T2, Bifunctional dihydrofolate reductase-thymidylate synthase (Plasmodium falciparum K1, UniProt P13922); experiment: Inhibition of Plasmodium falciparum DHFR using DHF as substrate preincubated for 15 mins followed DHF addition measured after 15 mins by spectrophotometric method
T2 sequence (P13922 whole entry): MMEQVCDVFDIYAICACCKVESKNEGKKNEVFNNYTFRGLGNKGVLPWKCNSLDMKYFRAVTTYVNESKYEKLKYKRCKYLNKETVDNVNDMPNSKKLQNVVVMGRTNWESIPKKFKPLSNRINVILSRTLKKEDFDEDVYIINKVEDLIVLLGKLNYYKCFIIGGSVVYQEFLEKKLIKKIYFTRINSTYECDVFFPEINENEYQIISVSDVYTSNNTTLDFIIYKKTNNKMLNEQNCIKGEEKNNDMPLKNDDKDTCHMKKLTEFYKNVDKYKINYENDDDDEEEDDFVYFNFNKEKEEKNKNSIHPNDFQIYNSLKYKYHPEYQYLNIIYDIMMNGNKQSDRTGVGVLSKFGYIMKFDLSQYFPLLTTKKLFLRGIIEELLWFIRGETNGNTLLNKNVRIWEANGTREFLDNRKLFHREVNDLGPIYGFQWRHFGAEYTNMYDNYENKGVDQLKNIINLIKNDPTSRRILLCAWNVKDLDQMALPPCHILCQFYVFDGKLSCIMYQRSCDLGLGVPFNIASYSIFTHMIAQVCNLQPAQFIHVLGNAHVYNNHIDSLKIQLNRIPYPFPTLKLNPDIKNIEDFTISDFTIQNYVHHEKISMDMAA
In short: (§3)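 Purified PfDHFR was preincubated with graded compound concentrations for 15 min on ice in 100 uM NADPH, 50 mM TES pH 7.0, 1 mM EDTA, 75 mM 2-mercaptoethanol and 1 mg/mL BSA. DHF was then added to start the reaction, and NADPH oxidation was followed at 340 nm. IC50 came from percent-inhibition versus concentration plots, three independent experiments.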

[4] = target: Bifunctional dihydrofolate reductase-thymidylate synthase (Plasmodium falciparum K1) (UniProt P13922); experiment: Inhibition of Plasmodium falciparum DHFR at 10 uM using DHF as substrate preincubated for 15 mins followed DHF addition measured after 15 mins by spectrophotometric method
Chain of Bifunctional dihydrofolate reductase-thymidylate synthase (Plasmodium falciparum K1) (P13922 whole entry, looked up): as the sequence (P13922 whole entry) above
In short: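 Purified P. falciparum DHFR was preincubated 15 min on ice with compound in 100 uM NADPH, 50 mM TES pH 7.0, 1 mM EDTA, 75 mM 2-mercaptoethanol and 1 mg/mL BSA. DHF was then added to start the reaction. NADPH oxidation was followed at 340 nm, and percent inhibition was taken at 10 µM.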

Plasmodium falciparum [5] = experiment: Antimalarial activity against mid-ring stage of multidrug-sensitive Plasmodium falciparum 3D7 infected in human O-positive erythrocytes after 72 hrs by SYBR Green I dye-based fluorescence assay; assay type: functional, organism-based; conditions: 3D7, 72 h
In short: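 Cultures were synchronised with 5% sorbitol to over 80% rings, and parasites at mid-ring stage (6–10 h post-invasion) were used at 1% parasitemia and 2% hematocrit. […] Growth ran 72 h at 37 °C under 5% CO₂, 5% O₂, 90% N₂. Cells were lysed in saponin/Triton X-100 buffer with 5X SYBR Green I, kept 2 h in the dark, and fluorescence was read at 485/535 nm.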

[6] = target: T3, Falcipain 2 (Plasmodium falciparum) (UniProt Q9N6S8); experiment: Inhibition of Plasmodium falciparum FP2 at 10 uM using Z-Leu-Arg-AMC as substrate preincubated for 30 min followed by substrate addition measured after 30 mins by spectrofluorimetric method; in short: as §1
T3 sequence (whole entry): T1 sequence (Q9N6S8 whole entry)

Plasmodium falciparum [7] = experiment: Antimalarial activity against mid-ring stage of Plasmodium falciparum GB4 infected in human O-positive erythrocytes after 72 hrs by SYBR Green I dye-based fluorescence assay; assay type: functional, organism-based; conditions: GB4, 72 h; in short: as §2
Plasmodium falciparum [8] = experiment: Antimalarial activity against mid-ring stage of Plasmodium falciparum Fab9 infected in human O-positive erythrocytes after 72 hrs by SYBR Green I dye-based fluorescence assay; assay type: functional, organism-based; conditions: Fab9, 72 h; in short: as §2
Falcipain 2 [9] = target: T1, Falcipain 2; experiment: Inhibition of Plasmodium falciparum FP2; in short: as §1
[10] = target: T2, Bifunctional dihydrofolate reductase-thymidylate synthase; experiment: Inhibition of Plasmodium falciparum DHFR; in short: as §3
Plasmodium falciparum [11] = experiment: Antimalarial activity against mid-ring stage of chloroquine-resistant Plasmodium falciparum Dd2 infected in human O-positive erythrocytes at 20 uM after 72 hrs by SYBR Green I dye-based fluorescence assay; assay type: functional
Plasmodium falciparum [12] = experiment: Antimalarial activity against mid-ring stage of multidrug-sensitive Plasmodium falciparum 3D7 infected in human O-positive erythrocytes at 20 uM after 72 hrs by SYBR Green I dye-based fluorescence assay; assay type: functional

SMILES | IC50 (Falcipain 2 [1]) | IC50 [3] | inhibition [4] | inhibition [6] | also measured
COc1cccc(C(=O)NCCc2ccc(CNc3ccc4nc(N)nc(N)c4c3)cc2)c1 | 6200 nM | 39.6 nM | 96.8% | 52.6% | Activity (Plasmodium berghei): Active; IC50 (Plasmodium falciparum [2]): 2200 nM; IC50 (Plasmodium falciparum [5]): 60.5 nM
COc1cc(OC)cc(C(=O)NCCc2ccc(CNc3ccc4nc(N)nc(N)c4c3)cc2)c1 | – | 32.1 nM | 100% | 41.1% | –
Nc1nc(N)c2cc(NCc3ccc(CCNC(=O)c4cccs4)cc3)ccc2n1 | 10000 nM | 84.1 nM | 97.4% | 67.6% | Activity (Plasmodium berghei): Active; IC50 (Plasmodium falciparum [2]): 1200 nM; IC50 (Plasmodium falciparum [7]): 23.4 nM; IC50 (Plasmodium falciparum [5]): 53.1 nM; IC50 (Plasmodium falciparum [8]): 14.2 nM
Nc1nc(N)c2cc(NCc3ccc(CCNC(=O)c4ccncc4)cc3)ccc2n1 | – | – | 51.5% | 22.9% | –
Nc1nc(N)c2cc(NCc3ccc(CCNC(=O)c4ccc(Cl)cc4F)cc3)ccc2n1 | 9100 nM | – | 68.2% | 62.4% | –
Nc1nc(N)c2cc(NCc3ccc(CCNC(=O)C4CCCCC4)cc3)ccc2n1 | 7700 nM | 226 nM | 96% | 66.6% | –
O=C(CCc1ccc(S(=O)(=O)NCCc2ccccc2)cc1)Nc1ccc2c(c1)OCCO2 | – | – | – | – | IC50 (Falcipain 2 [9]): 54200 nM; IC50 [10]: 35500 nM
Nc1nc(N)c2cc(NCc3ccc(CCNC(=O)c4ccc5ccccc5c4)cc3)ccc2n1 | – | 67.9 nM | 100% | 46.4% | –
CC1(C)N=C(N)N=C(N)N1OCCCOc1cc(Cl)c(Cl)cc1Cl | – | – | – | – | IC50 [10]: 0.57 nM
Nc1nc(N)c2cc(NCc3ccc(CCNC(=O)c4ccc5c(c4)OCO5)cc3)ccc2n1 | 5100 nM | 26.2 nM | 100% | 59.2% | IC50 (Plasmodium falciparum [5]): 78.6 nM
COc1ccc(C(=O)NCCc2ccc(CNc3ccc4nc(N)nc(N)c4c3)cc2)cc1Cl | – | – | 51.2% | 37.6% | –
Nc1nc(N)c2cc(NCc3ccc(CCNC(=O)Cc4ccccc4)cc3)ccc2n1 | 7600 nM | 70.1 nM | 92.4% | 65% | IC50 (Plasmodium falciparum [5]): 266 nM
COc1ccc(OC)c(CNc2ccc3nc(N)nc(N)c3c2Cl)c1 | – | – | – | – | IC50 [10]: 0.39 nM
Nc1nc(N)c2cc(NCc3ccc(CCNC(=O)CCc4ccccc4)cc3)ccc2n1 | 4900 nM | 185 nM | 98.6% | 55.2% | –
C[C@@H]1CC[C@H]2[C@@H](C)C(=O)O[C@@H]3O[C@@]4(C)CC[C@@H]1[C@]32OO4 [ARTEMISININ] | – | – | – | – | Activity (Plasmodium berghei): Active; IC50 (Plasmodium falciparum [7]): 2.2 nM; IC50 (Plasmodium falciparum [5]): 4.1 nM; IC50 (Plasmodium falciparum [8]): 5.2 nM
Nc1nc(N)c2cc(NCc3ccc(CCNC(=O)c4ccc(F)cc4)cc3)ccc2n1 | 6700 nM | 118 nM | 96.7% | 52.7% | IC50 (Plasmodium falciparum [5]): 391 nM
Nc1nc(N)c2cc(NCc3ccc(CCNC(=O)c4ccc(C(F)(F)F)cc4)cc3)ccc2n1 | – | 21.3 nM | 96.4% | 21.5% | –
CCc1nc(N)nc(N)c1-c1ccc(Cl)cc1 [PYRIMETHAMINE] | – | – | – | – | Activity (Plasmodium berghei): Active; IC50 (Plasmodium falciparum [2]): > 10000 nM
Nc1nc(N)c2cc(NCc3ccc(CCNC(=O)c4ccccc4F)cc3)ccc2n1 | – | 180 nM | 100% | 44.6% | –
CC(C)(C)C1CCC(C(=O)NCCc2ccc(CNc3ccc4nc(N)nc(N)c4c3)cc2)CC1 (stereo not drawn) | 7400 nM | 290 nM | 99.9% | 55.8% | –
CC(C)C[C@H](NC(=O)[C@@H]1O[C@H]1C(=O)O)C(=O)NCCCCN=C(N)N | 57.2 nM | – | – | – | –
Nc1nc(N)c2cc(NCc3ccc(CCNC(=O)c4ccc([N+](=O)[O-])cc4)cc3)ccc2n1 | 10000 nM | 55.6 nM | 94.7% | 67% | IC50 (Plasmodium falciparum [5]): 105 nM
CC1(C)N=C(N)N=C(N)N1c1ccc(Cl)cc1 [CHLORCYCLOGUANIL HYDROCHLORIDE] | – | – | – | – | IC50 [10]: 1.5 nM
Cc1nc(N)nc(N)c1OCCCOc1cc(Cl)c(Cl)cc1Cl | – | – | – | – | IC50 [10]: 229 nM
COc1ccc(C(=O)NCCc2ccc(CNc3ccc4nc(N)nc(N)c4c3)cc2)cc1 | – | 157 nM | 95.1% | 21.2% | –
COc1ccc(C(=O)NCCc2ccc(CNc3ccc4nc(N)nc(N)c4c3)cc2)cc1OC | – | 61.1 nM | 100% | 31.3% | –
Nc1nc(N)c2cc(NCc3ccc(CCNC(=O)c4cccc(F)c4)cc3)ccc2n1 | – | 50.6 nM | 98.5% | 49.8% | –
Nc1nc(N)c2cc(NCc3ccc(CCNC(=O)c4ccco4)cc3)ccc2n1 | – | 107 nM | 97.8% | 28.9% | –
CCc1nnc(NC(=O)CCc2ccc(S(=O)(=O)Nc3ccc(F)cc3)cc2)s1 | 7000 nM | 6300 nM | 59.2% | 64.7% | Activity (Plasmodium falciparum [11]): 6.2%; Activity (Plasmodium falciparum [12]): 7.9%; IC50 (Falcipain 2 [9]): 7000 nM; IC50 [10]: 6300 nM
Nc1nc(N)c2cc(NCc3ccc(CCNC(=O)c4ccc5c(c4)OCCO5)cc3)ccc2n1 | – | 80.9 nM | 100% | 34.9% | –
